For one assay, the system named is HL-60. Kind of assay: Cytotoxicity against human HL60 cells after 2 days by sulforhodamine B assay. The assay is classed as functional, cell-based. Conditions: HL-60, 48 h. The method in brief: (§1)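 Cells plated at 5 × 10⁴/mL in RPMI-1640 with 5% fetal bovine serum; next day dosed at 0.5, 5, 50, 500 and 5000 ng/mL and cultured 2 days. Survival read by sulforhodamine B staining; IC50 taken from growth curves. Standard deviations below 30%.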
(In general: Sulforhodamine B stains cellular protein and so reports cell mass.)

Assay [1] has as its target Epidermal growth factor receptor (Homo sapiens, UniProt P00533). Kind of assay: Inhibition of recombinant EGFR (unknown origin) after 10 mins by DELFIA/time-resolved fluorometry.
The next assay deals with A549. Kind of assay: Cytotoxicity against human A549 cells after 2 days by sulforhodamine B assay. The conditions noted are these: A549, 48 h. The assay is classed as functional, cell-based. An outline of the steps:
as §1

The target in assay [2] is Receptor tyrosine-protein kinase erbB-2 (Homo sapiens, UniProt P04626). The assay can be described thus: Inhibition of recombinant ErbB-2 (unknown origin) after 10 mins by DELFIA/time-resolved fluorometry. The method in brief: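 Compound in DMSO, diluted in 25 mM HEPES pH 7.4, preincubated 10 min at room temperature with 12.5 ng recombinant ErbB-2. Reaction buffer with 20 mM HEPES, 2 mM MnCl₂, Na₃VO₄ and 1 mM DTT; 0.1 mM ATP–50 mM MgCl₂ added for 1 h. After washes, europium-labeled anti-phosphotyrosine antibody (400 ng) 1 h; enhancement solution, time-resolved fluorescence ex 340/em 615 nm. IC50 from percent-inhibition curves.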
Chain of Receptor tyrosine-protein kinase erbB-2 (P04626 whole entry): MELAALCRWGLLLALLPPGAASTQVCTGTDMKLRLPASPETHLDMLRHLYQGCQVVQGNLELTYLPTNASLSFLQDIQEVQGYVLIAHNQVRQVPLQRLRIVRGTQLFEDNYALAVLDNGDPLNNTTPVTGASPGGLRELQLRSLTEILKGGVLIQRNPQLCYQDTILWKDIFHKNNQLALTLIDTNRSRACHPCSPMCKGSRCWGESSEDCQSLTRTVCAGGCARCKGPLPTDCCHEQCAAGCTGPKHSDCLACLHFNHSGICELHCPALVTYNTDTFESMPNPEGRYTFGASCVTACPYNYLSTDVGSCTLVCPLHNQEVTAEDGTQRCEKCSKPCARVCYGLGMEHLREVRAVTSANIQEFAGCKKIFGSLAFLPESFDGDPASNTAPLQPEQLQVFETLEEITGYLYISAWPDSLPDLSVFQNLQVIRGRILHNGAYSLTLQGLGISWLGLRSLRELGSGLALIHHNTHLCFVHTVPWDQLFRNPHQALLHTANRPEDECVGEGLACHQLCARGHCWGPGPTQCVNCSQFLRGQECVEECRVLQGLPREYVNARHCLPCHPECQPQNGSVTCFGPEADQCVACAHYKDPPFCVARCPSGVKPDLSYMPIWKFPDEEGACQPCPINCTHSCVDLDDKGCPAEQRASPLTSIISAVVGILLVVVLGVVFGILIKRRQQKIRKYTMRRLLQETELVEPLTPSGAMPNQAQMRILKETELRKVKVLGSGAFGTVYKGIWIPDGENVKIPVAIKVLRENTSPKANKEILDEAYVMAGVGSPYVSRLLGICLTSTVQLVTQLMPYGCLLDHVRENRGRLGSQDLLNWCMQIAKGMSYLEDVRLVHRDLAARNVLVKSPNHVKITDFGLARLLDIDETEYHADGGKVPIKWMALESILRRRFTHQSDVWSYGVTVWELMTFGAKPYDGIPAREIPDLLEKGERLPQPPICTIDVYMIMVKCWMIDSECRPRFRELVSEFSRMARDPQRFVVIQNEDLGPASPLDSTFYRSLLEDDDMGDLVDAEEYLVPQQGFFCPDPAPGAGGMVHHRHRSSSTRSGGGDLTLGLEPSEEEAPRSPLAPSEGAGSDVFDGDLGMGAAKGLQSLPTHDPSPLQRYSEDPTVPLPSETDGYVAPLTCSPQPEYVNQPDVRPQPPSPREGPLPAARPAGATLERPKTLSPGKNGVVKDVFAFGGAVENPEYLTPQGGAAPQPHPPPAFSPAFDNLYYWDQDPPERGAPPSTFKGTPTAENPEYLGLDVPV

Chain of Epidermal growth factor receptor (P00533 whole entry): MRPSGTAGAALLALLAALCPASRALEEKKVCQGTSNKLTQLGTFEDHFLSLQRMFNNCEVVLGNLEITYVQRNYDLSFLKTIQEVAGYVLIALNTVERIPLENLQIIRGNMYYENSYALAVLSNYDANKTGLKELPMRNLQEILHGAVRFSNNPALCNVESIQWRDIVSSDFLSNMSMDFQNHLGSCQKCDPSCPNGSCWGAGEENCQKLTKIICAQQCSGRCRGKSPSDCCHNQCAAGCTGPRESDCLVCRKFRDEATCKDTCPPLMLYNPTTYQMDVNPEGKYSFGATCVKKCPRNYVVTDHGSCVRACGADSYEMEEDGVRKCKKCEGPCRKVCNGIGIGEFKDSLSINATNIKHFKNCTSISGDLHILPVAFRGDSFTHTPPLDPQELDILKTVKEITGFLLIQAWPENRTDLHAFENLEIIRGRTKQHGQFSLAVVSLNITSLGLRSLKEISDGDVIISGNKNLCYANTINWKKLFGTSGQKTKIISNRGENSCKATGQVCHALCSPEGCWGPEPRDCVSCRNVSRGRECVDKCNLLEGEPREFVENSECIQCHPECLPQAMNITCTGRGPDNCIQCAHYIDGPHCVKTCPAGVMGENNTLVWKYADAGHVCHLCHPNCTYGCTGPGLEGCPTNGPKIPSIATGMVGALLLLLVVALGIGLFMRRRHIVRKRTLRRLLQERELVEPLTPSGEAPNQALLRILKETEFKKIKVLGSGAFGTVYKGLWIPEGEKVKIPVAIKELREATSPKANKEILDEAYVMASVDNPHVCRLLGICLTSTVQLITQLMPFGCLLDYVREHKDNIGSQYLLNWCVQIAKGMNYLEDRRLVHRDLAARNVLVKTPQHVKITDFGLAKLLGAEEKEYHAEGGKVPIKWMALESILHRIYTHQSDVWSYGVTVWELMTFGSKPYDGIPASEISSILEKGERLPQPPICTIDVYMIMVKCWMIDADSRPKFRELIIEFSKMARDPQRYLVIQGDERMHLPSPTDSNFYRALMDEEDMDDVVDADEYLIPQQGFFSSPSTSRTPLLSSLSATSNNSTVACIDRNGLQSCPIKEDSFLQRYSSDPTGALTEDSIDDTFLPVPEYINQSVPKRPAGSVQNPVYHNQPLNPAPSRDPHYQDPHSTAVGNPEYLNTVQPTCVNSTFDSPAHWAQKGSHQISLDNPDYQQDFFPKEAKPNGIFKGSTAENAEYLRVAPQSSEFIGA

Take `CCOc1cc(N)c(C(=O)Nc2ccc(OCc3ccccn3)c(Cl)c2)cc1NC(=O)c1ccc(CN2CCN(C)CC2)cc1`: the values for the IC50 (in the assay with HL-60; in assay [1]; with A549) were 8 µM, 1 µM and 6 µM, respectively.
With `Cc1ncc(C#N)c(Nc2ccc(OCc3ccccn3)c(Cl)c2)c1C#Cc1ccc(CNCCS(C)(=O)=O)o1`, in assay [1], the IC50 came out at 1.5 µM.
As to `Cc1ccc(NC(=O)c2ccc(CN3CCN(C)CC3)cc2)cc1C(=O)Nc1ccc(OCc2cccc(F)c2)c(Cl)c1`, the IC50 came out at 6 µM in the assay with HL-60, 0.6 µM in assay [1] and 5.5 µM in the assay on A549.
On to `Cc1ncc(C#N)c(Oc2ccc(OCc3ccccn3)c(Cl)c2)c1C#Cc1ccc(CNCCS(C)(=O)=O)o1`, for which, in assay [1], the IC50 was over 5 µM.
Turning to `Cc1ccc(NC(=O)/C=C/CN(C)C)cc1C(=O)Nc1ccc(OCc2cccc(F)c2)c(Cl)c1`, the IC50 is 5.5 µM with HL-60, 0.45 µM in assay [1] and 7 µM in the assay with A549.
As for `CCOc1cc([N+](=O)[O-])c(C(=O)Nc2ccc(OCc3ccccn3)c(Cl)c2)cc1NC(=O)c1ccc(CN2CCN(C)CC2)cc1`, the IC50 in the assay with HL-60 worked out at 5 µM; with A549, 3.5 µM.
As to `Cc1ncnc(Nc2ccc(OCc3cccc(F)c3)c(Cl)c2)c1/C=C/c1ccc(CNCCS(C)(=O)=O)o1`, the IC50 in assay [1] is 0.46 µM; in assay [2] it was over 10 µM.
On to `CCOc1ccc(C(=O)Nc2nccc(-c3cccnc3)n2)cc1NC(=O)/C=C/CN(C)C`, for which the results for the IC50 (in the assay with HL-60; in assay [1]; with A549) were over 10 µM, 6 µM and over 10 µM, respectively.
Consider `CCOc1ccc(C(=O)Nc2ccc(OCc3ccccn3)c(Cl)c2)cc1NC(=O)c1ccc(CN2CCN(C)CC2)cc1`, for which the IC50 in the assay on HL-60 is over 10 µM; in assay [1], 3.5 µM; in the assay with A549, 6 µM.
Regarding `Cc1ccc(NC(=O)/C=C/CN(C)C)cc1C(=O)Nc1nccc(-c2cccnc2)n1`, the values for the half-maximal inhibitory concentration (IC50) (in assay [1]; with A549) were 5 µM and over 10 µM, respectively.
Turning to `CCOc1cc(N)c(C(=O)Nc2ccc(F)c(Cl)c2)cc1NC(=O)c1ccc(CN2CCN(C)CC2)cc1`, the IC50 in the assay on HL-60 was over 10 µM; in assay [1], 0.8 µM; in the assay with A549 it was over 10 µM.
In the case of `Cc1ncnc(Nc2ccc(OCc3cccc(F)c3)c(Cl)c2)c1/C=C/c1cccc(NC(=O)/C=C/CN(C)C)c1`, the IC50 in assay [1] was over 5 µM; in assay [2], over 10 µM.
Turning to `CN1CCN(Cc2ccc(C(=O)Nc3ccc(-c4cncc(C#N)c4Nc4ccc(OCc5ccccn5)c(Cl)c4)cc3)cc2)CC1`, the IC50 with HL-60 is 6 µM; in assay [1], 2.3 µM; in the assay on A549, over 10 µM.
As for `CCOc1ccc(C(=O)Nc2nccc(-c3cccnc3)n2)cc1NC(=O)c1ccc(CN2CCN(C)CC2)cc1`, the IC50 in the assay with HL-60 and with A549 was over 10 µM each time.
With `CCOc1cc([N+](=O)[O-])c(C(=O)Nc2ccc(OCc3cccc(F)c3)c(Cl)c2)cc1NC(=O)/C=C/CN(C)C`, the IC50 in the assay on HL-60 was found to be 4 µM; in assay [1], 2 µM; with A549 it was 3.5 µM.
Consider `CC(=O)c1ccc(Nc2c(C#N)cncc2-c2ccc(NC(=O)/C=C/CN(C)C)cc2)cc1`, for which the IC50 is over 10 µM with HL-60, over 5 µM in assay [1] and over 10 µM in the assay with A549.
`Cc1ncnc(Nc2ccc(OCc3cccc(F)c3)c(Cl)c2)c1C#Cc1ccc(CNCCS(C)(=O)=O)o1`: the IC50 was 0.045 µM in assay [1] and over 10 µM in assay [2].
`CCOc1ccc(C(=O)Nc2ccc(OCc3ccccn3)c(Cl)c2)cc1NC(=O)/C=C/CN(C)C`: the IC50 in the assay on HL-60 was over 10 µM; in assay [1], 1.2 µM; with A549 it was over 10 µM.
For `Cc1ccc(NC(=O)c2ccc(CN3CCN(C)CC3)cc2)cc1C(=O)Nc1nccc(-c2cccc(F)c2)n1`, the IC50 is 6 µM in assay [1] and over 10 µM in the assay with A549.
On to `CCOc1cc([N+](=O)[O-])c(C(=O)Nc2ccc(OCc3ccccn3)c(Cl)c2)cc1NC(=O)/C=C/CN(C)C`, for which the IC50 in the assay with HL-60 was 4 µM; in assay [1] it was 0.85 µM; in the assay on A549, 2.5 µM.
On the same counts, the results for `CCOc1cc(N)c(C(=O)Nc2ccc(OCc3cccc(F)c3)c(Cl)c2)cc1NC(=O)c1ccc(CN2CCN(C)CC2)cc1` are 7 µM, 5 µM and 6 µM.
On the same counts, the results for `CCOc1cc(N)c(C(=O)Nc2ccc(OCc3cccc(F)c3)c(Cl)c2)cc1NC(=O)/C=C/CN(C)C` are 6 µM, 1.5 µM and 5.5 µM.
On the same counts, the results for `CCOc1cc([N+](=O)[O-])c(C(=O)Nc2ccc(OCc3cccc(F)c3)c(Cl)c2)cc1NC(=O)c1ccc(CN2CCN(C)CC2)cc1` are 4.5 µM, 5.5 µM and 6 µM.
With `CN(C)C/C=C/C(=O)Nc1ccc(-c2cncc(C#N)c2Nc2ccc(OCc3ccccn3)c(Cl)c2)cc1`, the IC50 was over 10 µM with HL-60, over 5 µM in assay [1] and over 10 µM in the assay with A549.
Regarding `CCOc1cc(N)c(C(=O)Nc2ccc(F)c(Cl)c2)cc1NC(=O)/C=C/CN(C)C`, the IC50 was over 10 µM in the assay on HL-60, 4.5 µM in assay [1] and over 10 µM in the assay with A549.
Consider `CC(=O)c1ccc(Nc2c(C#N)cncc2-c2ccc(NC(=O)c3ccc(CN4CCN(C)CC4)cc3)cc2)cc1`, for which the IC50 in the assay on HL-60 was 5 µM; in assay [1] it was over 5 µM; in the assay on A549, over 10 µM.
On the same counts, the results for `CN1CCN(Cc2ccc(C(=O)Nc3ccc(-c4cncc(C#N)c4Nc4ccc(OCc5cccc(F)c5)c(Cl)c4)cc3)cc2)CC1` are 1.8 µM, 2.5 µM and 6 µM.
On the same counts, the results for `CN1CCN(Cc2ccc(C(=O)Nc3ccc(-c4cncc(C#N)c4Nc4ccc(F)c(Cl)c4)cc3)cc2)CC1` are 5 µM, 3 µM and over 10 µM.
On the same counts, the results for `CCOc1cc([N+](=O)[O-])c(C(=O)Nc2ccc(F)c(Cl)c2)cc1NC(=O)c1ccc(CN2CCN(C)CC2)cc1` are 5.5 µM, 5 µM and 6 µM.
As for `CN(C)C/C=C/C(=O)Nc1ccc(-c2cncc(C#N)c2Nc2ccc(F)c(Cl)c2)cc1`, the IC50 in the assay on HL-60 was 6 µM; in assay [1], 3.5 µM; with A549, over 10 µM.
In the case of `Cc1ncc(C#N)c(Nc2ccc(OCc3ccccn3)c(Cl)c2)c1/C=C/c1ccc(CNCCS(C)(=O)=O)o1`, the values for the IC50 in assay [1] and in assay [2] were over 5 µM and over 10 µM, respectively.
In the case of `Cc1ncc(C#N)c(Nc2ccc(OCc3ccccn3)c(Cl)c2)c1/C=C/c1cccc(NC(=O)/C=C/CN(C)C)c1`, the figures for the IC50 in assay [1] and in assay [2] were over 5 µM and over 10 µM, respectively.
In the case of `Cc1ncnc(Oc2ccc(OCc3ccccn3)c(Cl)c2)c1C#Cc1ccc(CNCCS(C)(=O)=O)o1`, the IC50 in assay [1] was over 5 µM.
As for `CN(C)C/C=C/C(=O)Nc1ccc(-c2cncc(C#N)c2Nc2ccc(OCc3cccc(F)c3)c(Cl)c2)cc1`, the IC50 with HL-60 is over 10 µM; in assay [1], 0.66 µM; in the assay with A549, 7 µM.
On to `CCOc1cc([N+](=O)[O-])c(C(=O)Nc2ccc(F)c(Cl)c2)cc1NC(=O)/C=C/CN(C)C`, for which the IC50 with HL-60 is 6 µM; in assay [1], 6 µM; in the assay with A549 it was over 10 µM.
Consider `CCOc1cc(N)c(C(=O)Nc2ccc(OCc3ccccn3)c(Cl)c2)cc1NC(=O)/C=C/CN(C)C`, for which the results for the IC50 (in the assay with HL-60; in assay [1]; in the assay on A549) were over 10 µM, 0.8 µM and over 10 µM, respectively.

Broadly, the IC50 is the concentration that gives 50% inhibition.

The record behind these values is ChEMBL document CHEMBL2384937, “Design, synthesis and biological evaluation of novel pyrimidine, 3-cyanopyridine and m-amino-N-phenylbenzamide based monocyclic EGFR tyrosine kinase inhibitors” (Bioorg Med Chem, 2013).
